Measurements taken from ChEMBL document CHEMBL1143805, “Synthesis and antimicrobial activities of some novel 1,2,4-triazolo[3,4-b]-1,3,4-thiadiazoles and 1,2,4-triazolo[3,4-b]-1,3,4-thiadiazines carrying thioalkyl and sulphonyl phenoxy moieties” (2007).
Converted amounts (≈) assume the structure as drawn.

Legend:
Escherichia coli = assay: Antibacterial activity against Escherichia coli ATCC 25922; type: functional; details: for MIC: Escherichia coli, ATCC 25922
Procedure, shortened: (§1)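 MIC by serial dilution in Mueller-Hinton broth tubes, pH adjusted to 5.0 with phosphate buffer. A standardized bacterial suspension was inoculated and incubated 16-18 h at 37 °C, and MIC was read as the lowest concentration with no visible growth. Zones were also measured in agar wells on seeded plates, with compounds in DMSO and a DMSO control, triplicate plates, 37 °C for 3-4 days.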

Klebsiella pneumoniae = assay: Antibacterial activity against Klebsiella pneumoniae; type: functional; details: for MIC: Klebsiella pneumoniae; procedure, shortened: as §1
Aspergillus fumigatus = assay: Antifungal activity against Aspergillus fumigatus NCIM 902; type: functional; details: for MIC: Aspergillus fumigatus, NCIM 902
Staphylococcus aureus = assay: Antibacterial activity against Staphylococcus aureus ATCC 25923; type: functional; details: for MIC: Staphylococcus aureus, ATCC 25923; procedure, shortened: as §1
Pseudomonas aeruginosa = assay: Antibacterial activity against Pseudomonas aeruginosa ATCC 27853; type: functional; details: for MIC: Pseudomonas aeruginosa, ATCC 27853; procedure, shortened: as §1
Aspergillus flavus = assay: Antifungal activity against Aspergillus flavus NCIM 524; type: functional; details: for MIC: Aspergillus flavus, NCIM 524
Procedure, shortened: (§2)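 Agar-well diffusion on Sabouraud agar at pH 5.7. Plates were lawned with a saline spore suspension (one loopful in 3 ml), decanted and dried 1 h at 37 °C. Compounds in DMSO went into punched wells, with a DMSO solvent control. Plates were run in triplicate and kept at 37 °C for 3-4 days, with inhibition-zone diameter as read-out.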

Trichophyton benhamiae = assay: Antifungal activity against Trichophyton mentagrophytes; type: functional, Arthroderma benhamiae; details: for MIC: Trichophyton benhamiae; procedure, shortened: as §2
Talaromyces marneffei = assay: Antifungal activity against Penicillium marneffei; type: functional; details: for MIC: Talaromyces marneffei; procedure, shortened: as §2

SMILES | inhibition zone (IZ) (Escherichia coli) [mm] | MIC (Escherichia coli) [µg/mL] | inhibition zone (IZ) (Klebsiella pneumoniae) [mm] | MIC (Klebsiella pneumoniae) [µg/mL] | inhibition zone (IZ) (Aspergillus fumigatus) [mm] | MIC (Aspergillus fumigatus) [µg/mL] | inhibition zone (IZ) (Staphylococcus aureus) [mm] | MIC (Staphylococcus aureus) [µg/mL] | inhibition zone (IZ) (Pseudomonas aeruginosa) [mm] | MIC (Pseudomonas aeruginosa) [µg/mL] | inhibition zone (IZ) (Aspergillus flavus) [mm] | MIC (Aspergillus flavus) [µg/mL] | inhibition zone (IZ) (Trichophyton benhamiae) [mm] | MIC (Trichophyton benhamiae) [µg/mL] | inhibition zone (IZ) (Talaromyces marneffei) [mm] | MIC (Talaromyces marneffei) [µg/mL]
CCSc1ccc(OCc2nnc3sc(-c4ccccc4Cl)nn23)cc1 | <10 | 25 (≈ 62 µM) | <10 | 25 (≈ 62 µM) | <10 | 25 (≈ 62 µM) | <10 | 25 (≈ 62 µM) | <10 | 25 (≈ 62 µM) | <10 | 25 (≈ 62 µM) | <10 | 25 (≈ 62 µM) | <10 | 25 (≈ 62 µM)
CS(=O)(=O)c1ccc(OCc2nnc3n2N=C(c2ccc(O)c(C(N)=O)c2)CS3)cc1 | 11 | 12.5 (≈ 27.2 µM) | 11 | 12.5 (≈ 27.2 µM) | 11 | 12.5 (≈ 27.2 µM) | 11 | 12.5 (≈ 27.2 µM) | 11 | 12.5 (≈ 27.2 µM) | 11 | 12.5 (≈ 27.2 µM) | 11 | 12.5 (≈ 27.2 µM) | <10 | 25 (≈ 54.4 µM)
CS(=O)(=O)c1ccc(OCc2nnc3sc(-c4ccccc4Cl)nn23)cc1 | 11 | 12.5 (≈ 29.7 µM) | 11 | 12.5 (≈ 29.7 µM) | 11 | 12.5 (≈ 29.7 µM) | 11 | 12.5 (≈ 29.7 µM) | 11 | 12.5 (≈ 29.7 µM) | 11 | 12.5 (≈ 29.7 µM) | 11 | 12.5 (≈ 29.7 µM) | <10 | 25 (≈ 59.4 µM)
CSc1ccc(OCc2nnc3n2N=C(c2ccc(Cl)cc2Cl)CS3)cc1 | 16 | 6.25 (≈ 14.3 µM) | 16 | 6.25 (≈ 14.3 µM) | 16 | 6.25 (≈ 14.3 µM) | 16 | 6.25 (≈ 14.3 µM) | 16 | 6.25 (≈ 14.3 µM) | 16 | 6.25 (≈ 14.3 µM) | 16 | 6.25 (≈ 14.3 µM) | 16 | 6.25 (≈ 14.3 µM)
CCSc1ccc(OCc2nnc3sc(-c4ccccc4O)nn23)cc1 | <10 | 25 (≈ 65 µM) | <10 | 25 (≈ 65 µM) | <10 | 25 (≈ 65 µM) | <10 | 25 (≈ 65 µM) | <10 | 25 (≈ 65 µM) | <10 | 25 (≈ 65 µM) | <10 | 25 (≈ 65 µM) | <10 | 25 (≈ 65 µM)
CSc1ccc(OCc2nnc3sc(-c4ccc(N)cc4)nn23)cc1 | 16 | 6.25 (≈ 16.9 µM) | 16 | 6.25 (≈ 16.9 µM) | 16 | 6.25 (≈ 16.9 µM) | 16 | 6.25 (≈ 16.9 µM) | 16 | 6.25 (≈ 16.9 µM) | 16 | 6.25 (≈ 16.9 µM) | 16 | 6.25 (≈ 16.9 µM) | 16 | 6.25 (≈ 16.9 µM)
CCSc1ccc(OCc2nnc3sc(-c4ccccc4N)nn23)cc1 | <10 | 25 (≈ 65.2 µM) | <10 | 25 (≈ 65.2 µM) | <10 | 25 (≈ 65.2 µM) | <10 | 25 (≈ 65.2 µM) | <10 | 25 (≈ 65.2 µM) | <10 | 25 (≈ 65.2 µM) | <10 | 25 (≈ 65.2 µM) | <10 | 25 (≈ 65.2 µM)
CSc1ccc(OCc2nnc3sc(-c4ccccc4Cl)nn23)cc1 | <10 | 25 (≈ 64.3 µM) | <10 | 25 (≈ 64.3 µM) | <10 | 25 (≈ 64.3 µM) | <10 | 25 (≈ 64.3 µM) | <10 | 25 (≈ 64.3 µM) | <10 | 25 (≈ 64.3 µM) | <10 | 25 (≈ 64.3 µM) | <10 | 25 (≈ 64.3 µM)
CCSc1ccc(OCc2nnc3n2N=C(c2ccc(O)c(C(N)=O)c2)CS3)cc1 | 16 | 6.25 (≈ 14.2 µM) | 16 | 6.25 (≈ 14.2 µM) | 16 | 6.25 (≈ 14.2 µM) | 16 | 6.25 (≈ 14.2 µM) | 16 | 6.25 (≈ 14.2 µM) | 16 | 6.25 (≈ 14.2 µM) | 16 | 6.25 (≈ 14.2 µM) | 16 | 6.25 (≈ 14.2 µM)
CCSc1ccc(OCc2nnc3sc(-c4ccc(OC)cc4)nn23)cc1 | <10 | 25 (≈ 62.7 µM) | <10 | 25 (≈ 62.7 µM) | <10 | 25 (≈ 62.7 µM) | <10 | 25 (≈ 62.7 µM) | <10 | 25 (≈ 62.7 µM) | <10 | 25 (≈ 62.7 µM) | <10 | 25 (≈ 62.7 µM) | <10 | 25 (≈ 62.7 µM)
CSc1ccc(OCc2nnc3sc(-c4ccccc4)nn23)cc1 | 16 | 6.25 (≈ 17.6 µM) | 16 | 6.25 (≈ 17.6 µM) | 16 | 6.25 (≈ 17.6 µM) | 16 | 6.25 (≈ 17.6 µM) | 16 | 6.25 (≈ 17.6 µM) | 16 | 6.25 (≈ 17.6 µM) | 16 | 6.25 (≈ 17.6 µM) | 16 | 6.25 (≈ 17.6 µM)
CS(=O)(=O)c1ccc(OCc2nnc3sc(Cc4ccccc4)nn23)cc1 | 11 | 12.5 (≈ 31.2 µM) | 11 | 12.5 (≈ 31.2 µM) | 11 | 12.5 (≈ 31.2 µM) | 11 | 12.5 (≈ 31.2 µM) | 11 | 12.5 (≈ 31.2 µM) | 11 | 12.5 (≈ 31.2 µM) | 11 | 12.5 (≈ 31.2 µM) | <10 | 25 (≈ 62.4 µM)
CSc1ccc(OCc2nnc3sc(-c4cccc(Cl)c4Cl)nn23)cc1 | 16 | 6.25 (≈ 14.8 µM) | 16 | 6.25 (≈ 14.8 µM) | 16 | 6.25 (≈ 14.8 µM) | 16 | 6.25 (≈ 14.8 µM) | 16 | 6.25 (≈ 14.8 µM) | 16 | 6.25 (≈ 14.8 µM) | 16 | 6.25 (≈ 14.8 µM) | 16 | 6.25 (≈ 14.8 µM)
O=C(O)c1cn(C2CC2)c2cc(N3CCNCC3)c(F)cc2c1=O [CIPROFLOXACIN] | 30 |  | 23 | 6.25 (≈ 18.9 µM) |  |  | 22 | 1.56 (≈ 4.71 µM) | 25 |  |  |  |  |  |  | 
